From PubChem BioAssay
A selection: hits, their analogues and other compounds. The true share with any hit is near 3%.
Apaf-1 inh = human Apaf-1 inhibition. O14727. reconstituted apoptosome caspase-3 activity, DEVD-Rh110 fluorescence. inhibition, % at 20 µM. 330,000 tested, 0.71% active. AID 489030; active means inhibition of at least 40% at 20 µM
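Material: cell-free apoptosome with Apaf-1, procaspase-3 and caspase-9; Buffer or medium: Hepes pH 7.5 with detergent and BSA; Reagent: cytochrome c trigger plus (Z-DEVD)2-Rh110 caspase-3 substrate; Times: compound with Apaf-1, dATP, procaspase-3 30 min, then 50 min reaction, room temperature; Technique: Rh110 fluorescence intensity.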
UBC13 polyUb = blocks human UBC13 polyubiquitin chain formation. 330,000 tested, 0.47% active. TR-FRET. AID 485273. inhibition, % at 20 µM; in the data active means inhibition above about 45%, passing the limit was not always enough
Target sequence (P61088 whole entry, looked up): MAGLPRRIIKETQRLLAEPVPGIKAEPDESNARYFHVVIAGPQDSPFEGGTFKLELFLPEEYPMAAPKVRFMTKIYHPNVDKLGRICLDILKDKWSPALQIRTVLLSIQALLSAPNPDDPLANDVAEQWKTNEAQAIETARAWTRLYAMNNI
SENP8 block-1 = blocks the human protease SENP8; Q96LD8; purified SENP8, Z-RLRGG-aminoluciferin cleavage, luminescence; inhibition, % at 10 µM; 330,000 tested, 1.2% active; in the data active means inhibition above about 50%
Target sequence (Q96LD8 whole entry, looked up): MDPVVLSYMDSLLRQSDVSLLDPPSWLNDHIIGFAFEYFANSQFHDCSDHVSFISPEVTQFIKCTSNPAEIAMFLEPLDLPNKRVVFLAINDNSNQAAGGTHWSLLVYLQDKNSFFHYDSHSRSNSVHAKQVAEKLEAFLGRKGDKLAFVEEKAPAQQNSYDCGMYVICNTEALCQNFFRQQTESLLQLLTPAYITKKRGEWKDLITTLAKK
SENP8 block-2 = blocks human SENP8 cleavage of Nedd8 substrate. Q96LD8. recombinant SENP8, Nedd8 substrate fluorescence. inhibition, % at 20 µM. 360,000 tested, 0.64% active. AID 602440; in the data active means inhibition mostly above about 40%, no sharp cut-off; inactive means mostly below about 27%
SENP7 block = inhibitors of human SENP7 protease; Q9BQF6; recombinant SENP7, Z-RLRGG-aminoluciferin luminescence, 40 min; inhibition, % at 5 µM; 330,000 tested, 1.5% active; AID 434973;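 active means inhibition above about 50% at the single test dose, limit read from the data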
SENP6 block = inhibitors of human SENP6 protease. Q9GZR1. Recombinant SENP6 catalytic domain, aminoluciferin luminescence. inhibition, % at 10 µM. 330,000 tested, 1.8% active. AID 2599;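 active means inhibition above about 50% at the single tested dose, limit read from the data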
SENP8 confirm = confirmation of human SENP8 protease inhibitors | shares compounds with SENP7 block | Recombinant SENP8, Z-RLRGG-aminoluciferin luminescence, 60 min | inhibition, % at 12.5 µM | 6,200 tested, 40% active | AID 488912;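 active means mean inhibition across replicates above about 50%, limit read from the data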
SENP6 confirm = human SENP6 inhibition, confirmed | shares compounds with SENP7 block | recombinant SENP6, Z-RLRGG-aminoluciferin luminescence | inhibition, % at 12.5 µM | 6,200 tested, 58% active | AID 488915
SENP7 confirm = human SENP7 inhibition, confirmed; shares compounds with SENP7 block; recombinant SENP7, Z-RLRGG-aminoluciferin luminescence, 40 min; inhibition, % at 12.5 µM; 6,200 tested, 69% active
Casp3 select = selectivity test for SENP inhibitors: human caspase-3 inhibition; 6,200 tested, 60% active; AID 488918; inhibition, % at 12.5 µM; purified caspase-3, Z-DEVD-aminoluciferin luminescence, 60 min; shares compounds with SENP7 block;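 active means mean inhibition above about 50%, limit read from the data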
Target sequence (P42574 28-227 limits assumed): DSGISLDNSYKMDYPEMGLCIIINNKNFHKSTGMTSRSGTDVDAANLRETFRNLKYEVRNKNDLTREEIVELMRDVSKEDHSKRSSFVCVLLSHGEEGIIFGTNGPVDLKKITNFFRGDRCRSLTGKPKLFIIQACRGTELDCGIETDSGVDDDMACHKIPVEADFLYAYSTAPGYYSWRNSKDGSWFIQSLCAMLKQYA
Luc interf = luminescence interference (SENP counter-screen); shares compounds with SENP7 block; Pre-incubated SENP8/Z-RLRGG-aminoluciferin, luciferase luminescence interference; inhibition, % at 12.5 µM; 6,200 tested, 39% active;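 active means mean inhibition above about 50% when retested at one dose, limit read from the data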
Large screens that a line does not name were inactive (follow-up assays come after a bar, where shown).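 How the source made its calls, unless noted: active means mean inhibition above about 50% in the one-dose retest (limit read from the data); inactive means the rest.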

CCOC(=O)c1ccc(N/C=C/C(=O)c2ccco2)cc1	SENP8 block-1 83, SENP6 block 85 | SENP8 confirm 69 | SENP6 confirm 71 | SENP7 confirm 85 | Casp3 select 88 | Luc interf inactive
COc1ccc2nc(N3CCC(C)CC3)c(C#N)cc2c1	SENP6 block 72 | SENP8 confirm inactive | SENP6 confirm inactive | SENP7 confirm inactive | Casp3 select inactive | Luc interf inactive
c1ccc(-c2ccc(-c3cn4c(n3)CCC4)cc2)cc1	SENP8 block-1 69, SENP7 block 73, SENP6 block 87 | SENP8 confirm 80 | SENP6 confirm 80 | SENP7 confirm 95 | Casp3 select 66 | Luc interf 60
CC1CCCN(c2ncnc3c2cnn3-c2ccccc2)C1 (centres undefined)	SENP8 block-1 62, SENP6 block 64 | SENP8 confirm inactive | SENP6 confirm inactive | SENP7 confirm 68 | Casp3 select inactive | Luc interf 53
Nc1nc(Nc2ccc(Cl)cc2)nc2ccccc12	SENP8 block-1 95, SENP7 block 97, SENP6 block 98 | SENP8 confirm 96 | SENP6 confirm 97 | SENP7 confirm 101 | Casp3 select 93 | Luc interf 95
COc1ccc(Cl)cc1NS(=O)(=O)c1cccc(C(=O)N2CC(C)OC(C)C2)c1 (centres undefined)	none
O=C(Cc1ccccc1F)Nc1ccc(SC(F)F)cc1	SENP6 block 60.7 | SENP8 confirm inactive | SENP6 confirm inactive | SENP7 confirm 53.2 | Casp3 select inactive | Luc interf inactive
COc1ccc(S(=O)(=O)NNC(=O)c2cc3cc4ccccc4nc3s2)cc1	none
COc1ccc(C)c2sc(=NC(=O)c3ccc(C(C)=O)cc3)n(C)c12	UBC13 polyUb inconclusive, SENP8 block-1 82, SENP7 block 97, SENP6 block 89
Cc1nc2ccccc2c(=O)n1NC(=O)c1ccccc1Br	none
Nc1ccnc(=O)[nH]1	none
COc1ccc2cc(CCOC3CCCCO3)ncc2c1 (centres undefined)	none
CCOc1ccc(-c2ccc(SCC)nn2)cc1	SENP8 block-1 80, SENP7 block 90, SENP6 block 65 | SENP8 confirm 59 | SENP6 confirm 68 | SENP7 confirm 85 | Casp3 select 74 | Luc interf inactive
CCCCc1c(O)nc(SCC(=O)N2CCOCC2)n(-c2ccc(C)cc2)c1=O	none (no result: Apaf-1 inh, UBC13 polyUb, SENP8 block-1, SENP7 block, SENP6 block)
CC(=O)C(Sc1ccc2nnc(-c3cccnc3)n2n1)C(C)=O	none
CN(C)c1ccc(C(C(=O)NCC2CCCO2)N(C(=O)c2snc(C(N)=O)c2N)c2ccc3c(c2)OCO3)cc1 (centres undefined)	none
NC(=S)N=Nc1c(O)n(CC(=O)Nc2ccccc2)c2ccccc12	none
COc1ccccc1OCc1nc2ccccc2[nH]1	none
Cc1ccsc1C=C1C(=O)c2ccccc2C1=O	SENP7 block 69 | SENP8 confirm 74 | SENP6 confirm 66 | SENP7 confirm 79 | Casp3 select 69 | Luc interf inactive
Cc1cc(C)cc(C(=O)NCC(=O)OCC(=O)NC2CC2)c1	none
O=C1c2ccccc2C(=O)N1CC(O)COc1cccc2ccccc12 (centres undefined)	none (no result: Apaf-1 inh, UBC13 polyUb, SENP8 block-1, SENP7 block, SENP6 block)
C/C(=N\NC1=NCCN1)c1ccc(N)c([N+](=O)[O-])c1	none
S=c1nc2ccccc2c2nc(-c3ccccc3Br)[nH]n12	none
Cc1nc2nc(-c3cccs3)[nH]c2cc1Br	SENP8 block-1 90, SENP7 block 90, SENP6 block 91 | SENP8 confirm 92 | SENP6 confirm 92 | SENP7 confirm 99 | Casp3 select 93 | Luc interf inactive
COc1cc(OC)cc(-c2cc3ncccc3cn2)c1	SENP7 block 53 | SENP8 confirm inactive | SENP6 confirm inactive | SENP7 confirm 68 | Casp3 select 66 | Luc interf 51
COc1ccccc1NC(=O)c1ccc2c(c1)OCO2	SENP7 block 51, SENP6 block 60 | SENP8 confirm 51 | SENP6 confirm inactive | SENP7 confirm 84 | Casp3 select 79 | Luc interf 60
COc1cccc(C(=O)/C=C2\Sc3ccccc3N2C)c1	SENP8 block-1 60 | SENP8 confirm inactive | SENP6 confirm 73 | SENP7 confirm 93 | Casp3 select 73 | Luc interf inactive
c1ccc2c(c1)ncc1cccn12	none
CN1N=C2c3ccccc3CCC2C1c1ccc(F)cc1 (centres undefined)	none
Brc1ccc(OCc2nc3ccccc3[nH]2)cc1	SENP8 block-1 56, SENP7 block 66, SENP6 block 62 | SENP8 confirm inactive | SENP6 confirm inactive | SENP7 confirm 85 | Casp3 select 58 | Luc interf inactive
COc1ccc(CCCN2CCC(CN3C(=S)NC[C@@H]3Cc3ccccc3)CC2)cc1OC	none (no result: Apaf-1 inh, UBC13 polyUb, SENP8 block-1, SENP7 block, SENP6 block)
Cc1ccc2c(c1)NC(=O)c1cccnc1N2	SENP6 block 52 | SENP8 confirm inactive | SENP6 confirm inactive | SENP7 confirm 65 | Casp3 select 63 | Luc interf inactive
Cc1nc(N=Nc2ccc(O)cc2)n[nH]1	SENP7 block 58.3, SENP6 block 74.8 | SENP8 confirm 57.5 | SENP6 confirm 52.9 | SENP7 confirm 86.5 | Casp3 select 87.0 | Luc interf 63.1
O=C(N/N=C/c1cccs1)c1n[nH]c2c1CCCC2	SENP8 block-1 84, SENP7 block 92, SENP6 block 89 | SENP8 confirm inactive | SENP6 confirm 89 | SENP7 confirm 100 | Casp3 select 96 | Luc interf 54
CCOC(=O)c1sc(/N=C/c2ccc(O)cc2O)cc1C	SENP8 block-1 94.2, SENP6 block 95.8 | SENP8 confirm 78.2 | SENP6 confirm 97.5 | SENP7 confirm 101.1 | Casp3 select 82.8 | Luc interf inactive
CCCCc1nnc(NC(=O)CC(=O)Nc2ccccc2C(=O)O)s1	none
